Source: paper PMC9305408 (Chemmedchem, 2022)
Converted amounts (≈) assume the structure as drawn.

Key:
Assay type in all cases: cell-based
[1] = system: Escherichia coli ATCC 25922; test: MIC, broth microdilution; settings: ATCC25922, 24 h, read-out: minimum inhibitory concentration (MIC)
In short: (§1)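 Run by broth microdilution in Mueller-Hinton broth. A 10 mg/mL test sample was added to the first well and serially diluted 1:2 across 12 wells. Bacteria were added to about 10⁶ CFU/mL final, and plates were incubated at 37 °C for 24 h. Resazurin was then added for 2 h at 37 °C, and reduction from blue to pink scored growth. MIC was determined in triplicate.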

[2] = system: Staphylococcus aureus ATCC 29213; test: MIC, broth microdilution; settings: ATCC29213, 24 h, read-out: minimum inhibitory concentration (MIC)
In short: as §1

[3] = system: Pseudomonas aeruginosa ATCC 27853; test: MIC, broth microdilution; settings: ATCC27853, 24 h, read-out: minimum inhibitory concentration (MIC)
In short: as §1

[4] = system: Bacillus subtilis ATCC 3366; test: MIC, broth microdilution; settings: ATCC3366, 24 h, read-out: minimum inhibitory concentration (MIC)
In short: as §1

[5] = system: Candida albicans; test: MIC, broth microdilution; settings: 48 h, read-out: minimum inhibitory concentration (MIC)
In short: (§2)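 Twofold serial dilutions of test compound in Mueller-Hinton broth were run across 12 wells, starting from 10 mg/mL in the first well. Fungal suspension was added at about 10⁶ CFU/mL final, then plates were incubated at 28 °C for 48 h. Resazurin was added for 2 h at 37 °C, with blue-to-pink reduction scored as growth. MIC was determined in triplicate.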

[6] = system: Aspergillus niger; test: MIC, broth microdilution; settings: 48 h, read-out: minimum inhibitory concentration (MIC)
In short: as §2

[7] = system: Candida albicans; test: Agar disc diffusion; settings: 6 mm discs, 6 μl of 10 mg/mL
[8] = system: Aspergillus niger; test: Agar disc diffusion; settings: 6 mm discs, 6 μl of 10 mg/mL
[9] = system: Bacillus subtilis ATCC 3366; test: Agar disc diffusion; settings: ATCC3366, read-out: diameter of the inhibition zone
In short: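 Agar plates (30 ml medium) were each spread with 100 μl fresh culture of one organism. Sterile 6 mm paper discs were loaded with 6 μl of 10 mg/mL test sample. Plates were sealed against evaporation and incubated at 37 °C for 24 h. Inhibition zone diameter was measured in mm, averaged over three independent determinations.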

Compound | MIC [1] | MIC [2] | MIC [3] | MIC [4] | MIC [5] | MIC [6] | diameter of the inhibition zone [7] | diameter of the inhibition zone [8] | zone of inhibition at 10000 µg/mL [9]
COC(=O)[C@H](C)NC(=O)c1cc(=O)n(Cc2cn(Cc3ccccc3)nn2)c2ccccc12 [Compound 3a2, Methyl (S)‐2‐{2‐oxo‐1‐[(1‐benzyl‐1H‐1,2,3‐triazol‐4‐yl)methyl]‐1,2‐dihydroquinoline‐4‐carboxamido}propanoate] | 310 µg/mL (≈ 696 µM) | 2500 µg/mL (≈ 5610 µM) | 2500 µg/mL (≈ 5610 µM) | 2500 µg/mL (≈ 5610 µM) | 10000 µg/mL (≈ 22400 µM) |  |  |  | 
C#CCn1c(=O)cc(C(=O)N[C@@H](C)C(=O)OC)c2ccccc21 [Compound 2 a, Methyl (S)‐2‐[2‐oxo‐1‐(prop‐2‐yn‐1‐yl)‐1,2‐dihydroquinoline‐4‐carbox amido]propanoate] | 620 µg/mL (≈ 1990 µM) | 2500 µg/mL (≈ 8000 µM) | 620 µg/mL (≈ 1990 µM) | 5000 µg/mL (≈ 16000 µM) |  | 10000 µg/mL (≈ 32000 µM) |  |  | 
COC(=O)[C@H](C)NC(=O)c1cc(=O)n(Cc2cn(Cc3ccccc3Br)nn2)c2ccc(Br)cc12 [Compound 3b4, Methyl (S)‐6‐bromo‐2‐{2‐oxo‐1‐[(1‐(2‐bromobenzyl)‐1H‐1,2,3‐triazol‐4‐yl)methyl]‐1,2‐dihydroquinoline‐4‐carboxamido}propanoate] | 310 µg/mL (≈ 514 µM) | 2500 µg/mL (≈ 4140 µM) | 1250 µg/mL (≈ 2070 µM) | 9.75 µg/mL (≈ 16.2 µM) |  |  | did not show any antifungal activity | did not show any antifungal activity | 
CCCCCn1cc(Cn2c(=O)cc(C(=O)N[C@@H](C)C(=O)OC)c3ccccc32)nn1 [Compound 3a1, Methyl (S)‐2‐{2‐oxo‐1‐[(1‐pentyl‐1H‐1,2,3‐triazol‐4‐yl)methyl]‐1,2‐dihydroquinoline‐4‐carboxamido}propanoate] | 78 µg/mL (≈ 183 µM) | 1250 µg/mL (≈ 2940 µM) | 2500 µg/mL (≈ 5880 µM) | 310 µg/mL (≈ 729 µM) |  |  | did not show any antifungal activity | did not show any antifungal activity | 
COC(=O)[C@H](C)NC(=O)c1cc(=O)n(Cc2cn(Cc3ccccc3Br)nn2)c2ccccc12 [Compound 3a4, Methyl (S)‐2‐{2‐oxo‐1‐[(1‐(2‐bromobenzyl)‐1H‐1,2,3‐triazol‐4‐yl)methyl]‐1,2‐dihydroquinoline‐4‐carboxamido}propanoate] | 2500 µg/mL (≈ 4770 µM) | 310 µg/mL (≈ 591 µM) | 2500 µg/mL (≈ 4770 µM) | 78 µg/mL (≈ 149 µM) |  |  | did not show any antifungal activity | did not show any antifungal activity | 18 mm
COC(=O)C(NC(=O)c1ccccc1)n1cc(Cn2c(=O)cc(C(=O)N[C@@H](C)C(=O)OC)c3ccccc32)nn1 (stereo partly drawn) [Compound 3a5, Methyl (S)‐2‐{2‐oxo‐1‐[(1‐(1‐benzamido‐2‐methoxy‐2‐oxoethyl)‐1H‐1,2,3‐triazol‐4‐yl)methyl]‐1,2‐dihydroquinoline‐4‐carboxamido}propanoate] | 19.5 µg/mL (≈ 35.7 µM) | 39 µg/mL (≈ 71.4 µM) | 78 µg/mL (≈ 143 µM) | 310 µg/mL (≈ 567 µM) | 5000 µg/mL (≈ 9150 µM) | 10000 µg/mL (≈ 18300 µM) |  |  | 
COC(=O)[C@H](C)NC(=O)c1cc(=O)n(Cc2cn(Cc3ccccc3C)nn2)c2ccc(Br)cc12 [Compound 3b3, Methyl (S)‐6‐bromo‐2‐{2‐oxo‐1‐[(1‐(2‐methylbenzyl)‐1H‐1,2,3‐triazol‐4‐yl)methyl]‐1,2‐dihydroquinoline‐4‐carboxamido}propanoate] | 620 µg/mL (≈ 1150 µM) | 2500 µg/mL (≈ 4640 µM) | 620 µg/mL (≈ 1150 µM) | 310 µg/mL (≈ 576 µM) |  |  | did not show any antifungal activity | did not show any antifungal activity | 
C#CCn1c(=O)cc(C(=O)N[C@@H](C)C(=O)OC)c2cc(Br)ccc21 [Compound 2 b, Methyl (S)‐6‐bromo‐2‐[2‐oxo‐1‐(prop‐2‐yn‐1‐yl)‐1,2‐dihydroquinoline‐4‐carboxamido]propanoate] | 620 µg/mL (≈ 1580 µM) | 2500 µg/mL (≈ 6390 µM) | 2500 µg/mL (≈ 6390 µM) | 2500 µg/mL (≈ 6390 µM) | 10000 µg/mL (≈ 25600 µM) |  |  |  | 
COC(=O)[C@H](C)NC(=O)c1cc(=O)n(Cc2cn(Cc3ccccc3C)nn2)c2ccccc12 [Compound 3a3, Methyl (S)‐2‐{2‐oxo‐1‐[(1‐(2‐methylbenzyl)‐1H‐1,2,3‐triazol‐4‐yl)methyl]‐1,2‐dihydroquinoline‐4‐carboxamido}propanoate] | 39 µg/mL (≈ 84.9 µM) | 1250 µg/mL (≈ 2720 µM) | 1250 µg/mL (≈ 2720 µM) | 2500 µg/mL (≈ 5440 µM) | 10000 µg/mL (≈ 21800 µM) |  |  |  | 
